Measurements from ChEMBL document CHEMBL4043195, “Development of water-soluble 3,5-dinitrophenyl tetrazole and oxadiazole antitubercular agents” (Bioorg Med Chem, 2017).
In brackets after ≈: the same amount, converted by molar mass.

Experiments:
[1] = tested on: Mycobacterium tuberculosis; experiment: Antimycobacterial activity against Mycobacterium tuberculosis H37Rv CNCTC My 331/88 incubated for 14 days by micromethod; type: functional; settings: for MIC99: Mycobacterium tuberculosis, H37Rv CNCTC My 331/88, 336 h
In short: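 Strain H37Rv was tested in Sula's semisynthetic medium by micromethod. The basic suspension was set to 1.0 McFarland and diluted 10^-3, with 0.1 mL added per well. Compounds were added from DMSO at 32 to 0.03 µM. […] INH and RIF were used as standards.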

[2] = tested on: Mycobacterium avium; experiment: Antimycobacterial activity against Mycobacterium avium CNCTC My 330/88 incubated for 14 days by micromethod; type: functional; settings: for MIC99: Mycobacterium avium, CNCTC My 330/88, 336 h
In short: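 Micromethod MIC assay in Sula's semisynthetic medium. The inoculum was a 1.0 McFarland suspension diluted 10^-5, with 0.1 mL added per well. Compounds were dissolved in DMSO and tested at 1000 to 1 µM in two-fold steps. Plates were incubated at 37 °C for 14 days. […] INH and RIF were the reference drugs.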

[3] = tested on: Mycobacterium kansasii; experiment: Antimycobacterial activity against Mycobacterium kansasii CNCTC My 235/80 incubated for 14 days by micromethod; type: functional; settings: for MIC99: Mycobacterium kansasii, CNCTC My 235/80, 336 h
In short: (§1)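 M. kansasii MIC by micromethod in Sula's semisynthetic medium. Inoculum was a 1.0 McFarland suspension diluted 10^-4, 0.1 mL per well. Compounds were dissolved in DMSO and tested at 32 to 0.03 µM in twofold steps. […] INH and RIF were reference drugs.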

[4] = tested on: Mycobacterium kansasii; experiment: Antimycobacterial activity against Mycobacterium kansasii 6509/96 incubated for 14 days by micromethod; type: functional; settings: for MIC99: Mycobacterium kansasii, 6509/96, 336 h; in short: as §1
[5] = tested on: Mycobacterium tuberculosis; experiment: Antimycobacterial activity MDR/XDR against Mycobacterium tuberculosis isolate Praha 131 incubated for 14 days by micromethod; type: functional; settings: for MIC99: isolate Praha 131, 336 h
[6] = tested on: Mycobacterium tuberculosis; experiment: Antimycobacterial activity MDR/XDR against Mycobacterium tuberculosis isolate Praha 4 incubated for 14 days by micromethod; settings: isolate Praha 4, 336 h
[7] = Solubility in pure water at room temperature by HPLC method; type: physicochemical
[8] = Solubility in pH 3.0 citrate buffer by HPLC method; type: physicochemical
In short: (§2)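 Salt (15 mg) was shaken 2 h at room temperature in 1 mL 0.05 M citrate pH 3, 1 mL 0.1 M acetate pH 5, or 5 mL PBS pH 7.4. Suspensions were decanted and filtered (0.22 µm PTFE). Citrate and acetate solutions were diluted 500-fold in water/acetonitrile 1:1. Analysis by HPLC with diode-array detection on a C18 column at 30 °C. At least 4 repeats.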

[9] = Solubility in pH 5 acetate buffer by HPLC method; type: physicochemical; in short: as §2
[10] = Solubility in pH 7.4 PBS buffer by HPLC method; type: physicochemical; in short: as §2
[11] = tested on: Mycobacterium tuberculosis; experiment: Antimycobacterial activity MDR/XDR against Mycobacterium tuberculosis isolate Praha 1 incubated for 14 days by micromethod; type: functional; settings: for MIC99: isolate Praha 1, 336 h
[12] = tested on: Mycobacterium tuberculosis; experiment: Antimycobacterial activity MDR/XDR against Mycobacterium tuberculosis isolate 9449/2007 incubated for 14 days by micromethod; type: functional; settings: for MIC99: isolate 9449/2007, 336 h
[13] = tested on: Mycobacterium tuberculosis; experiment: Antimycobacterial activity MDR/XDR against Mycobacterium tuberculosis isolate 7357/1998 incubated for 14 days by micromethod; type: functional; settings: for MIC99: isolate 7357/1998, 336 h
[14] = tested on: Mycobacterium tuberculosis; experiment: Antimycobacterial activity MDR/XDR against Mycobacterium tuberculosis isolate 8666/2010 incubated for 14 days by micromethod; type: functional; settings: for MIC99: isolate 8666/2010, 336 h
[15] = tested on: Caco-2; experiment: Cytotoxicity against human Caco2 cells assessed as reduction in cell viability incubated for 48 hrs by CellTiter 96 aqueous one solution cell proliferation assay; type: cell-based; settings: Caco-2, 48 h
In short: (§3)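 Caco-2, HepG2, A431 and COS-1 cells were exposed 48 h to compound or DMSO vehicle (0.1%) in Opti-MEM reduced-serum medium. MTS reagent was added for 4 h and formazan absorbance read at 490 nm. A 10% SDS toxic control was added 45 min before MTS. Vehicle and SDS were set to 100% and 0% viability; values given as relative viability at 30 µM. Triplicates, repeated at least three times.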

[16] = Cytotoxicity against human Caco2 cells assessed as cell viability at 30 uM incubated for 48 hrs by CellTiter 96 aqueous one solution cell proliferation assay; type: cell-based; settings: Caco-2 cells, read-out: Activity; in short: as §3
[17] = tested on: HepG2; experiment: Cytotoxicity against human HepG2 cells assessed as reduction in cell viability incubated for 48 hrs by CellTiter 96 aqueous one solution cell proliferation assay; type: cell-based; settings: HepG2, 48 h; in short: as §3
[18] = Cytotoxicity against human HepG2 cells assessed as cell viability at 30 uM incubated for 48 hrs by CellTiter 96 aqueous one solution cell proliferation assay; type: cell-based; settings: read-out: Activity; in short: as §3
[19] = tested on: A-431; experiment: Cytotoxicity against human A431 cells assessed as reduction in cell viability incubated for 48 hrs by CellTiter 96 aqueous one solution cell proliferation assay; type: cell-based; settings: A-431, 48 h; in short: as §3
[20] = Cytotoxicity against human A431 cells assessed as cell viability at 30 uM incubated for 48 hrs by CellTiter 96 aqueous one solution cell proliferation assay; type: cell-based, A-431; settings: read-out: Activity; in short: as §3
[21] = tested on: COS-1; experiment: Cytotoxicity against African green monkey COS1 cells assessed as reduction in cell viability incubated for 48 hrs by CellTiter 96 aqueous one solution cell proliferation assay; type: cell-based; settings: Chlorocebus aethiops, COS-1, 48 h; in short: as §3
[22] = Cytotoxicity against African green monkey COS1 cells assessed as cell viability at 30 uM incubated for 48 hrs by CellTiter 96 aqueous one solution cell proliferation assay; type: cell-based; settings: chlorocebus aethiops, COS-1 cells; read-out: Activity; in short: as §3
[23] = tested on: Mycobacterium tuberculosis; experiment: microbe, parasite or virus in culture; settings: isolate 234/2005, 336 h

Row | Compound | MIC99 [1] [µM] | MIC99 [2] [µM] | MIC99 [3] [µM] | MIC99 [4] [µM] | further results
1 | CN1CCN(CCCn2nnc(-c3cc([N+](=O)[O-])cc([N+](=O)[O-])c3)n2)CC1 | > 32 | 250 (≈ 94.1 µg/mL) | 32 (≈ 12 µg/mL) | > 32 | 
2 | O=[N+]([O-])c1cc(-c2nnn(CCCN3CCCCC3)n2)cc([N+](=O)[O-])c1 | 4 (≈ 1.45 µg/mL) | 62.5 (≈ 22.6 µg/mL) | 16 (≈ 5.78 µg/mL) | 16 (≈ 5.78 µg/mL) | 
3 | O=[N+]([O-])c1cc(-c2nnc(SCCCN3CCN(Cc4ccccc4)CC3)o2)cc([N+](=O)[O-])c1 | 0.125 (≈ 0.0606 µg/mL) | 2 (≈ 0.969 µg/mL) | 1 (≈ 0.485 µg/mL) | 0.5 (≈ 0.242 µg/mL) | 
4 | O=[N+]([O-])c1cc(CSc2nnc(CCCN3CCN(Cc4ccccc4)CC3)o2)cc([N+](=O)[O-])c1 | 2 (≈ 0.997 µg/mL) | 32 (≈ 16 µg/mL) | 2 (≈ 0.997 µg/mL) | 2 (≈ 0.997 µg/mL) | 
5 | NCC[C@H](O)C(=O)N[C@@H]1C[C@H](N)[C@@H](O[C@H]2O[C@H](CN)[C@@H](O)[C@H](O)[C@H]2O)[C@H](O)[C@H]1O[C@H]1O[C@H](CO)[C@@H](O)[C@H](N)[C@H]1O [AMIKACIN] |  |  |  |  | MIC99 [5]: > 32 µM
6 | O=[N+]([O-])c1cc(CSc2nnc(CCCCCN3CCN(Cc4ccccc4)CC3)o2)cc([N+](=O)[O-])c1 |  |  |  | 2 (≈ 1.05 µg/mL) | MIC>99 [1]: 1 µM (≈ 0.527 µg/mL); MIC>99 [2]: 16 µM (≈ 8.43 µg/mL); MIC>99 [3]: 2 µM (≈ 1.05 µg/mL)
7 | CN1CCN(CCCSc2nnc(-c3cc([N+](=O)[O-])cc([N+](=O)[O-])c3)o2)CC1 | > 32 | 125 (≈ 51.1 µg/mL) | 16 (≈ 6.54 µg/mL) | > 32 | 
8 | O=[N+]([O-])c1cc(-c2nnn(CCCN3CCOCC3)n2)cc([N+](=O)[O-])c1 | 16 (≈ 5.81 µg/mL) | 500 (≈ 182 µg/mL) | 16 (≈ 5.81 µg/mL) | 16 (≈ 5.81 µg/mL) | 
9 | CN1CCN(CCCc2nnc(SCc3cc([N+](=O)[O-])cc([N+](=O)[O-])c3)o2)CC1 | > 32 | 1000 (≈ 422 µg/mL) | > 32 | > 32 | 
10 | O=[N+]([O-])c1cc(-c2nnn(CCCN3CCN(Cc4ccccc4)CC3)n2)cc([N+](=O)[O-])c1 | 1 (≈ 0.452 µg/mL) | 8 (≈ 3.62 µg/mL) | 2 (≈ 0.905 µg/mL) | 1 (≈ 0.452 µg/mL) | 
11 | CC1COc2c(N3CCN(C)CC3)c(F)cc3c(=O)c(C(=O)O)cn1c23 (stereo not drawn) [OFLOXACIN] |  |  |  |  | MIC99 [6]: > 16 µM
12 | Cl.Cl.O=[N+]([O-])c1cc(CSc2nnc(CCCCCN3CCN(Cc4ccccc4)CC3)o2)cc([N+](=O)[O-])c1 | 2 | 32 | 2 |  | solubility [7]: 17.1 mM; solubility [8]: 18 mM; solubility [9]: 9 mM; solubility [10]: 113 µM; MIC>99 [4]: 2 µM; MIC99 [11]: 2 µM; MIC99 [6]: 2 µM; MIC99 [5]: 2 µM; MIC99 [12]: 2 µM; MIC99 [13]: 2 µM; MIC99 [14]: 2 µM; IC50 [15]: > 30 µM; viability at 48 h, 30 µM [16]: 105%; IC50 [17]: > 30 µM; viability at 48 h, 30 µM [18]: 112%; IC50 [19]: > 30 µM; viability at 48 h, 30 µM [20]: 86%; IC50 [21]: > 30 µM; viability at 48 h, 30 µM [22]: 99%; MIC99 [23]: 2 µM
13 | GENTAMICIN |  |  |  |  | MIC>99 [11]: 1 µM; MIC>99 [5]: > 8 µM; MIC>99 [12]: 1 µM; MIC>99 [13]: 1 µM; MIC>99 [14]: 2 µM
14 | CO[C@H]1/C=C/O[C@@]2(C)Oc3c(C)c(O)c4c(O)c(c(/C=N/N5CCN(C)CC5)c(O)c4c3C2=O)NC(=O)/C(C)=C\C=C\[C@H](C)[C@H](O)[C@@H](C)[C@@H](O)[C@@H](C)[C@H](OC(C)=O)[C@@H]1C [RIFAMPIN] | 0.25 (≈ 0.206 µg/mL) | 32 (≈ 26.3 µg/mL) | 0.25 (≈ 0.206 µg/mL) | 0.125 (≈ 0.103 µg/mL) | MIC99 [11]: > 8 µM; MIC99 [6]: > 8 µM; MIC99 [5]: > 8 µM; MIC99 [12]: > 8 µM; MIC99 [13]: > 8 µM; MIC99 [14]: > 8 µM; MIC99 [23]: > 8 µM
15 | CN1CCN(CCCCCc2nnc(SCc3cc([N+](=O)[O-])cc([N+](=O)[O-])c3)o2)CC1 | 32 (≈ 14.4 µg/mL) | 250 (≈ 113 µg/mL) | > 32 | > 32 | 
16 | O=[N+]([O-])c1cc(-c2nnc(SCCCN3CCCCC3)o2)cc([N+](=O)[O-])c1 | 8 (≈ 3.15 µg/mL) | 62.5 (≈ 24.6 µg/mL) | 32 (≈ 12.6 µg/mL) | 16 (≈ 6.29 µg/mL) | 
17 | O=[N+]([O-])c1cc(CSc2nnc(CCCN3CCOCC3)o2)cc([N+](=O)[O-])c1 | 8 (≈ 3.28 µg/mL) | 500 (≈ 205 µg/mL) | 8 (≈ 3.28 µg/mL) | 8 (≈ 3.28 µg/mL) | 
18 | CN[C@@H]1[C@H](O[C@H]2[C@H](O[C@H]3[C@H](O)[C@@H](O)[C@H](N=C(N)N)[C@@H](O)[C@@H]3N=C(N)N)O[C@@H](C)[C@]2(O)C=O)O[C@@H](CO)[C@H](O)[C@H]1O [STREPTOMYCIN] |  |  |  |  | MIC99 [6]: > 32 µM; MIC99 [5]: > 32 µM; MIC99 [12]: > 32 µM; MIC99 [13]: > 32 µM; MIC99 [14]: > 32 µM
19 | NNC(=O)c1ccncc1 [ISONIAZID] |  | > 250 | > 250 | 4 (≈ 0.549 µg/mL) | 
20 | O=[N+]([O-])c1cc(CSc2nnc(CCCN3CCCCC3)o2)cc([N+](=O)[O-])c1 | 16 (≈ 6.52 µg/mL) | 250 (≈ 102 µg/mL) | 16 (≈ 6.52 µg/mL) | 16 (≈ 6.52 µg/mL) | 
21 | O=[N+]([O-])c1cc(-c2nnc(SCCCN3CCOCC3)o2)cc([N+](=O)[O-])c1 | 8 (≈ 3.16 µg/mL) | 125 (≈ 49.4 µg/mL) | 8 (≈ 3.16 µg/mL) | 16 (≈ 6.33 µg/mL) | 
22 | O=[N+]([O-])c1cc(CSc2nnc(CCCCCN3CCCCC3)o2)cc([N+](=O)[O-])c1 | 16 (≈ 6.97 µg/mL) | 62.5 (≈ 27.2 µg/mL) | 16 (≈ 6.97 µg/mL) | 32 (≈ 13.9 µg/mL) | 
23 | O=[N+]([O-])c1cc(CSc2nnc(CCCCCN3CCOCC3)o2)cc([N+](=O)[O-])c1 | 8 (≈ 3.5 µg/mL) | 125 (≈ 54.7 µg/mL) | 8 (≈ 3.5 µg/mL) | 8 (≈ 3.5 µg/mL) | 
